Assay outcomes: PubChem BioAssay, SRMLSC
HUVEC prolif 384: inhibitors of HUVEC proliferation, primary screen, cell-based, 384-well | actives 1.1% (n = 86,000) | AID 648, 2007 | viability, % at 10 µM (by protocol) | CellTiter-Glo luminescence, 72 h; hits give low values;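 active means viability at or below 30%; inactive means viability above 30%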;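 further: 100% = median luminescence of DMSO-only cell control wells on each plate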
H69AR inhibit: proliferation blockers of H69AR lung cancer cells, primary screen, cell-based, human, 86K library | H69AR lung tumor viability, ATP luminescence, 72 h; hits give low values | viability, % at 10 µM | actives 6% (n = 85,000);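 active means viability at or below 40%; inactive means viability above 40%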;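 further: multidrug resistant small cell line overexpressing MRP-1 efflux transporter; 100% = mean luminescence of untreated control wells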
Fibroblast inh: antiproliferative effect on LL 47 fibroblasts – human, LL 47 cells, CellTiter-Glo luminescence, primary screen; actives 1.1% (n = 85,000); AID 719, 2007; LL 47 human lung fibroblast viability, ATP luminescence; hits give low values; viability, % at 10 µM;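 active means viability at or below 50% in the single dose screen; inactive means viability above 50%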;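 further: compound exposure lasted 72 h before the ATP readout; 100% = median luminescence of untreated cell-only wells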
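Signal: luminescent ATP detection, CellTiter-Glo; assay system: LL 47 human lung fibroblasts; input: 1,150 cells/well; incubation: overnight cell rest, 72 h compound treatment at 37 °C; measure: % viability versus median cells-only luminescence; medium: IMEM growth medium with 15% fetal bovine serum; dosing: compound addition at 0.1% DMSO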
HCT116 bCat-KO: primary screen for growth suppressors in beta-catenin knockout HCT116 cells (colon tumor, human). AID 818, 2007. HCT116 beta-catenin knockout viability, CellTiter-Glo, 60 h; hits give low values. viability, % at 10 µM. actives 1.5% (n = 140,000);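 active means viability at or under a set limit, the compound median less 4 SD, cut at about 6% in these data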;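 further: 0% = Hyamine 1622 control at 20 µM and 100% = untreated cell control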
PTEN del growth: growth suppression of PTEN-null HCT116, primary screen, cell-based, CellTiter-Glo. HCT116 PTEN-null viability, 60 h; hits give low values. viability, % at 10 µM. actives 1.2% (n = 140,000). AID 827, 2007;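 active means viability at or below a set limit, 4 SD under the median of all tested compounds, cut at about 3.7% in these data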;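 further: PTEN knockout HCT116 line with beta catenin targeted HCT116 as companion control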
The depositor's hits bear a star; . = no result shown. This excerpt belongs to a sample that is enriched for hits.

SMILES | HUVEC prolif 384 | H69AR inhibit | Fibroblast inh | HCT116 bCat-KO | PTEN del growth
CC(=O)Nc1ccc(N=Cc2ccc[nH]2)cc1 | . | . | . | 102 | 94
CCCCc1n[nH]c2c1C(=O)CC(C)(C)C2 | 97 | 89 | 99 | 99 | 109
CCCCCCCCOC(=O)C1=C(C)Nc2nnnn2C1c1cccs1 (stereo not drawn) | 2.5* | 62 | 100 | 65 | 67
CCOC(=O)c1cc(-c2ccc(OC)cc2F)nc2c1c(C)nn2CCC#N | 98 | 73 | 106 | 80 | 85
CCN1/C(=C/c2ccc3cccc(C)c3[n+]2CC)Sc2ccccc21 | . | . | . | 1.7* | 2.0*
CC1(C)CC(=O)C2=C(C1)N(c1ccccc1)C(N)=C(C#N)C2c1ccccc1 (stereo not drawn) | 93 | 57 | 87 | 89 | 99
COc1cccc(/C=N/Nc2snc(SC)c2C#N)c1O | 61 | 20* | 68 | 22 | 26
CCC(=O)N(Cc1c(C)nn(-c2ccccc2)c1Cl)c1ccc(Cl)cc1 | . | . | . | 63 | 59
CCCCOc1cccc(C(=O)N(Cc2cccs2)C2CCS(=O)(=O)C2)c1 (stereo not drawn) | 96 | 37* | 93 | 79 | 82
Oc1ccccc1-c1nc(NCC2CCCO2)c2ccccc2n1 (stereo not drawn) | 54 | 36* | 79 | 64 | 61
Cc1ccc(N2C(N)=C(C#N)C(c3cccnc3)C3=C2CCCC3=O)cc1 (stereo not drawn) | 90 | 30* | 93 | 86 | 92
O=C(Nc1ccc2cn[nH]c2c1)c1ccccc1F | . | . | . | 82 | 99
Cc1cccc(N(CC(=O)NC2CCCCC2)C(=O)c2ccc(C)s2)c1 | . | . | . | 80 | 84
CCCS(=O)(=O)c1c(S(=O)(=O)CCC)c2c3ccccc3ccn2c1C(=O)OC | 74 | 27* | 84 | 41 | 49
O=C1N/C(=C\c2ccc(O)cc2)C(=O)c2ccccc21 | . | . | . | 5.8* | 7
O=C(Cn1cnc2sc(-c3ccccc3)cc2c1=O)NCc1ccccc1 | 51 | 22* | 65 | 2.1* | 2.2*
COc1cccc(C2c3c(oc4ccc(Cl)cc4c3=O)C(=O)N2c2cc(C)on2)c1OC (stereo not drawn) | 55 | 6.6* | 72 | 2.8* | 20
CCC(=O)Nc1nnc(SCC(=O)N2c3ccccc3CC2C)s1 (stereo not drawn) | 76 | 92 | 37* | 83 | 78
O=C(N/N=C/c1cn(-c2ccccc2)nc1-c1cc2ccccc2o1)c1ccncc1 | . | . | . | 17 | 10
C(=N\Nc1nc(-c2ccccc2)cs1)/c1cccnc1 | . | . | . | 75 | 81
COC(=O)C1CCN(c2nc3ccccc3nc2C(C#N)C(=O)NCCc2ccccc2)CC1 (stereo not drawn) | 64 | 57 | 82 | 66 | 74
CN(Cc1ccccc1)C1CC(=O)N(c2ccc(C(=O)O)cc2)C1=O (stereo not drawn) | 92 | 96 | 92 | 102 | 97
Cc1ccc(CNC(=O)C2CCCN(S(=O)(=O)c3c(C)[nH]c(=O)[nH]c3=O)C2)cc1 (stereo not drawn) | . | . | . | 89 | 94
CCOC(=O)/C(C(N)=NC(C)C)=C(\O)c1ccccc1 | 86 | 88 | 90 | 94 | 92
CCN(CC)CCc1c(C)[nH]c(C(=O)OCc2ccccc2)c1C | 94 | 82 | 87 | 79 | 85
SMILES | HUVEC prolif 384 | H69AR inhibit | Fibroblast inh | HCT116 bCat-KO | PTEN del growth
Cc1ccc(OCC(=O)Nc2ccc(O)c(-c3nc4ccccc4o3)c2)cc1 | 3.0* | 13* | 54 | 86 | 71
Cc1ccc(S/C=C\C(=O)c2ccccc2)cc1 | 29* | 1.2* | 70 | 13 | 71
COc1ccc(S(=O)(=O)N2CCCN(S(=O)(=O)c3ccc(OC)c(C)c3)CC2)cc1C | 66 | 33* | 94 | 49 | 50
CC(=O)Nc1ccc(S(=O)(=O)NC2=C(N3CCN(c4ccc(F)cc4)CC3)C(=O)c3ccccc3C2=O)cc1 | 4.8* | 65 | 72 | 2.0* | 2.1*
COc1ccc(/C=C2\CCc3ccccc3C2=O)cc1Cn1cccn1 | . | . | . | 2.9* | 2.2*
CC1CN(c2nc3c(c(=O)n(Cc4ccc(Cl)c(Cl)c4)c(=O)n3C)n2C)CC(C)O1 (stereo not drawn) | 90 | 96 | 88 | 63 | 57
NC(=O)C1CCN(c2nc(C3CC3)nc3c2nnn3Cc2ccccc2Cl)CC1 | 85 | 31* | 94 | 83 | 83
C=CCCC(=O)Nc1nc(C)c(-c2csc(Nc3ccccc3OC)n2)s1 | . | . | . | 28 | 29
COc1ccc(CN(CC(=O)NC2CCCC2)C(=O)c2onc(C(N)=O)c2N)cc1 | 92 | 97 | 103 | 75 | 92
COc1ccccc1-c1nnc(SCC(=O)Nc2nc(-c3ccccc3)cs2)n1C | 82 | 86 | 100 | 62 | 78
O=C1/C(=C\c2cccnc2)Sc2ccccc21 | . | . | . | 65 | 63
O=C(CSc1ncnc2scc(-c3ccccc3)c12)N1CCN(c2ccccc2F)CC1 | . | . | . | 65 | 66
COc1ccccc1-c1cc(-c2cc(Cl)ccc2O)n[nH]1 | 92 | 82 | 91 | 37 | 55
N=c1c(C(=O)NCc2ccc(F)cc2)cc2c(=O)n3ccccc3nc2n1Cc1ccco1 | . | . | . | 60 | 62
CN1C(=O)C(O)(CC(=O)c2ccccc2O)c2cc(Br)ccc21 (stereo not drawn) | 55 | 20* | 77 | 30 | 22
COc1ccc2nc(NC(=O)CSC3=NCCS3)sc2c1 | 30* | 43 | 94 | 73 | 78
CCn1c(SCC(=O)Nc2nc(-c3ccc(C)cc3)cs2)nnc1-c1ccccc1O | 70 | 29* | 97 | 15 | 19
CCCC(=O)Nc1cccc(-c2nc3cc(C)c(C)cc3o2)c1 | 49 | 14* | 111 | 95 | 98
Cc1nnc(SCC(=O)NCc2cccs2)n1-c1ccccc1 | 110 | 107 | 128 | 96 | 98
COC(=O)c1sc2ccccc2c1NC(=O)c1ccc(S(=O)(=O)N2CC(C)CC(C)C2)cc1 (stereo not drawn) | . | . | . | 75 | 82
Cc1ccc2nc(NNC(=O)c3ccc(S(=O)(=O)N4CCc5ccccc5C4)cc3)sc2c1 | . | . | . | 3.8* | 6
CC(=O)Nc1ccccc1Sc1ccccc1 | 89 | 91 | 105 | 98 | 98
CC(=O)c1cccc(NC(=O)CN2C(=O)C3C4C=CC(C4)C3C2=O)c1 (stereo not drawn) | 97 | 94 | 97 | 99 | 100
NC(N)=N/N=C/c1ccccc1 | 99 | 99 | 96 | 91 | 81
CCOc1cc(-c2noc(N)c2C(=O)OC)cc(OCC)c1OCC | 100 | 23* | 94 | 75 | 73
O=C(/C=C/c1ccc(Cl)cc1)NC(=S)NN1CCCCC1c1cccnc1 (stereo not drawn) | . | . | . | 90 | 91
